Compound activity (PubChem)
Sampled rows, rich in hits. Any-hit rate of the full collection: about 3.4%.
ANO1 block = inhibitors of mouse TMEM16A calcium-activated chloride channel; hit rate 1.2% among 310,000; normalized B-score (activity score, 25-100; higher = stronger inhibition) at 10 µM; Q8BHY3; HEK293 TMEM16A/YFP iodide influx fluorescence, ionomycin;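 active = ratio plate-corrected score three or more library SD toward inhibition, starting fluorescence score within five deviations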;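 also: score derived from kinetic fluorescence span divided by baseline fluorescence per well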
CHT inh = inhibitors of human choline transporter CHT | Q9GZV3 | CHT-expressing cells, membrane potential dye, choline response; active compounds read low | B-score at 10 µM | hit rate 0.86% among 310,000;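 active = B-score over 3 SD under the library average, and starting fluorescence ratio not unusually high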;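 also: choline stimulus applied at its EC90 after an EC20 pre-addition; B-score computed on integrated fluorescence ratio after choline addition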
Target sequence (Q9GZV3 whole entry, looked up): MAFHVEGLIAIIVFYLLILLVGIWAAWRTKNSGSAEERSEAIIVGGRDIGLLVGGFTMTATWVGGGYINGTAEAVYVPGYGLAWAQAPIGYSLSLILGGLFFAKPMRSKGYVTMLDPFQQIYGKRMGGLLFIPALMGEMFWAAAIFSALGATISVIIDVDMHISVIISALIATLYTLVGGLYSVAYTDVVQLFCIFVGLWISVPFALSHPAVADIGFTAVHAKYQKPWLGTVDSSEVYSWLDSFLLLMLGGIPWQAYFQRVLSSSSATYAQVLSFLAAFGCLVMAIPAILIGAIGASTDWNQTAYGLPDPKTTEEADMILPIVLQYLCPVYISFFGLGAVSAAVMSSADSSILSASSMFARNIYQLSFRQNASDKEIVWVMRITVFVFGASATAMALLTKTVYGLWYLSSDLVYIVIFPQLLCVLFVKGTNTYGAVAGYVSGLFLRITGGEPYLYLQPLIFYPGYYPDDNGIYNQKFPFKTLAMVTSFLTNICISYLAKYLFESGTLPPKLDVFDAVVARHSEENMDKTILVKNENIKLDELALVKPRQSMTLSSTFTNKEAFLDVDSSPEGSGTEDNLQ
ANO1 activ = activates or potentiates the mouse TMEM16A chloride channel | Q8BHY3 | HEK293 TMEM16A/YFP-H148Q/I152L, iodide quench fluorescence; active compounds read low | B-score at 10 µM | hit rate 0.3% among 340,000;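 active = fluorescence-ratio B-score plate-corrected deviation score at least 3 library SD below zero, with starting fluorescence score within 5 deviations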;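 also: channel opened by trigger with iodide after compound preincubation; score built on the fluorescence ratio of max minus min over baseline; more negative score means more quench and so TMEM16A activation or potentiation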
VIM-2 inh = blocks Pseudomonas aeruginosa VIM-2 metallo-beta-lactamase; purified VIM-2, nitrocefin hydrolysis, epi-absorbance fluorescence; inhibition, % at 5.6 µM; hit rate 0.89% among 290,000; AID 1527;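 active = inhibition above the mean of all tested compounds plus 3 SD, cutoff set per screening run, cut at about 7.5% in these data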;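 also: red hydrolysis product quenches plate fluorescence so inhibitors raise well fluorescence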
CHT PAM = allosteric activators of human choline transporter CHT. B-score at 10 µM. Q9GZV3. CHT-expressing cells, membrane potential dye, choline EC20; active compounds read high; LV-AA mutant CHT in HEK293 cells. hit rate 0.49% among 310,000;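 active = initial fluorescence not abnormally high and integrated response B-score, plate-corrected, over 3 SD above library mean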
IMP-1 inhibitor = blocks Pseudomonas aeruginosa IMP-1 metallo-beta-lactamase; purified IMP-1, nitrocefin hydrolysis, epi-absorbance fluorescence; inhibition, % at 5.6 µM; hit rate 0.45% among 290,000; AID 1556;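 active = inhibition above the mean plus 3 SD of all compounds in the same screening run, cut at about 4.5% in these data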
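System: purified recombinant IMP-1 beta-lactamase. Medium: Zinc- and detergent-supplemented HEPES buffer, pH 7.1. Compound: one 5.6 µM dose […]. Schedule: 15 min preincubation plus 25 min reaction at 25 °C. Technique: Epi-absorbance fluorescence, 480 nm excitation, 530 nm emission.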
CHT activ conf = human CHT activation, confirmatory screen; CHT-expressing cells, membrane potential dye fluorescence (FDSS); % of choline EC20–EC90 response window; HEK293 expressing CHT LV-AA mutant; choline added at its EC20; hit rate 91% among 2,500; activation, % at 10 µM; shares compounds with CHT PAM;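 active = primary screen active, with duplicate mean activation above negative control mean plus 3 SD, cut at about 11% in these data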
HEK293 MP dye = activity in parental HEK293 cells lacking CHT | shares compounds with CHT PAM | membrane potential dye fluorescence (FDSS); measured after EC20 choline addition | ratio readout change at 10 µM, hits read low | hit rate 62% among 2,500 | AID 623908;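 active = duplicate-averaged ratio beyond 3 SD from buffer wells, up or down, though filed actives are nearly all decreases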
Large screens that a line does not name were inactive (follow-up assays come after a bar, where shown).

COc1ccc(-c2nc3n(c2C)CCC3)cc1	CHT PAM 6.4 | CHT activ conf 57 | HEK293 MP dye -63
O=C1CCCCN1CCCC(=O)N1CCCC(Nc2ccc(F)c(F)c2)C1 (configuration not stated)	none
O=C(COC(=O)c1ccccc1NCCO)NNC(=O)c1cccs1	none (no result: VIM-2 inh, IMP-1 inhibitor)
COc1ccc(/C=C/C(=O)Nc2c(C(=O)O)[nH]c3ccccc23)cc1OC	none
Cc1ccc(-n2nnnc2CNC(=O)c2ccc3c(c2)OCO3)cc1C	none
CCN1CCN(c2ccc(S(=O)(=O)N3CCCCC3)cc2NC(=O)Cc2ccc(OC)cc2)CC1	none | CHT activ conf 39 | HEK293 MP dye -36
O=C(O)c1ccc(Nc2c3ccccc3nc3ccccc23)cc1	none
CCCOC(=O)c1ccc(Oc2cn[nH]c2-c2ccc(O)cc2O)cc1	none
COc1c(N2CCNC(C)C2)c(F)cc2c(=O)c(C(=O)O)cn(C3CC3)c12 (configuration not stated)	CHT PAM 6.7 (no result: ANO1 activ, VIM-2 inh, IMP-1 inhibitor) | CHT activ conf 36 | HEK293 MP dye -45
COc1ccccc1N(C)S(=O)(=O)c1ccc(C(=O)NC(C)c2ccccc2)cc1 (configuration not stated)	none
O=C(/C=C/c1ccc(OC(F)F)cc1)Nc1cccc(S(=O)(=O)N2CCOCC2)c1	none
Cc1ccc(C)c(S(=O)(=O)NCc2ccncc2)c1	none
Cc1cc(C)n2nc(C(=O)Nc3ccc(S(=O)(=O)N4CCCCC4)cc3)nc2n1	none | CHT activ conf 21.7 | HEK293 MP dye -23.9
CC(=O)c1ccc2c(c1)N(CCCN1CCC(CCO)CC1)c1ccccc1S2	CHT PAM 9.1 (no result: VIM-2 inh, IMP-1 inhibitor) | CHT activ conf 46 | HEK293 MP dye -49
Cc1cc(C)n2nc(C(=O)Nc3ccc(S(=O)(=O)N4CCCC4)cc3)nc2n1	none
CCOC(=O)c1sc2nc(SCC#N)n(CCCN3CCCC3=O)c(=O)c2c1C	none | CHT activ conf 21 | HEK293 MP dye inactive
Cc1ccc(NC(=O)CN(C)C(=O)CSc2nccn2C)cc1	none (no result: ANO1 block, CHT inh, VIM-2 inh, CHT PAM, IMP-1 inhibitor)
CC1CCCCCCC1OC(=O)c1ccccc1C(=O)O (configuration not stated)	none (no result: ANO1 block, CHT inh, VIM-2 inh, CHT PAM, IMP-1 inhibitor)
COc1ccc(-c2c[n+](CC(=O)c3cccs3)c3n2CCC3)cc1	none | CHT activ conf 44 | HEK293 MP dye -31
FC(F)(F)COc1cc(-c2nnc(SCc3ccccc3)n2Cc2ccco2)cc(OCC(F)(F)F)n1	CHT PAM 9.2 | CHT activ conf 24 | HEK293 MP dye inactive
CCOc1ccccc1N1CCN(C(=O)c2cc(-c3cccnc3)nc3c(Cl)cccc23)CC1	none
CCCCNC(=O)Nc1c(C(=O)OCC)[nH]c2ccccc12	none
Cn1nc(C(=O)NNC(=O)C(CCC(N)=O)NS(=O)(=O)c2ccc(Cl)cc2)c2ccccc2c1=O (configuration not stated)	none (no result: ANO1 block, CHT inh, VIM-2 inh, CHT PAM, IMP-1 inhibitor)
CCCNCC(O)Cn1c2ccccc2n2c(=O)cc(C)c(C#N)c12 (configuration not stated)	VIM-2 inh 8.5 | CHT activ conf 46 | HEK293 MP dye -41
CCO[C@H]1OC(C(=O)NCc2nc3ccccc3[nH]2)=C[C@@H](C2CC2)[C@@H]1CCCO	none | CHT activ conf 26 | HEK293 MP dye inactive
c1ccc2c(c1)OC(CCCN1CCCCC1)c1ccccc1S2 (configuration not stated)	none
CCCCn1c(N)c(N(CC(C)C)C(=O)COC(=O)C2(c3ccccc3)CC2)c(=O)[nH]c1=O	none (no result: VIM-2 inh, IMP-1 inhibitor)
O=C(NC1CCCC1)C(c1ccsc1)N(Cc1ccccc1)C(=O)Cc1cccs1 (configuration not stated)	CHT PAM 6.9 | CHT activ conf 43 | HEK293 MP dye inactive
COc1ccccc1C(=O)NCCC(=O)N(C)CC(=O)Nc1ccc(N2CCOCC2)cc1	none (no result: VIM-2 inh, IMP-1 inhibitor)
CCn1c2ccccc2c2cc([N+](=O)[O-])ccc21	none
Cn1cnnc1SCC(=O)c1cc2ccccc2o1	none
Cc1ccc(-c2nc(Nc3cccc(O)c3)c3ccccc3n2)cc1	none
Cc1cccn2c(=O)c(C=O)c(Cl)nc12	CHT PAM 6.55 | CHT activ conf 42.2 | HEK293 MP dye -31.3
Cc1[nH]c2ccc(Cl)cc2c(=O)c1CN1CCCC1	none
CN1CCN(c2nc3ccccc3nc2C(C#N)C(=O)OC2CCCCC2)CC1 (configuration not stated)	CHT PAM 8.6 | CHT activ conf 44 | HEK293 MP dye -48
N=c1c2c(n(Cc3ccc(Cl)c(Cl)c3)c3c1CCC3)CCCC2	CHT PAM 9.6 | CHT activ conf 78 | HEK293 MP dye -39
CC1CN(CCc2ccccc2)c2nc3c(c(=O)n(CC(N)=O)c(=O)n3C)n2C1 (configuration not stated)	none
CCCc1c(CC)c(=N)c2ccccc2n1C	CHT PAM 7.54, IMP-1 inhibitor 8.8 | CHT activ conf 63.7 | HEK293 MP dye -58.1
Cc1ccccc1Nc1c(-c2cccnc2)nc2ccccn12	CHT PAM 7.5 | CHT activ conf 50 | HEK293 MP dye -51
O=C(Nc1oc2ccccc2c(=O)c1-c1ccc(Cl)cc1)c1ccco1	none
Cc1cc(C)nc(/N=C(\N)Nc2cccc([N+](=O)[O-])c2)n1	none | CHT activ conf 28 | HEK293 MP dye -46
CC(C)CSC1=NSC2=NC(=O)/C(=C\c3coc4ccccc4c3=O)C(=N)N12	none
CCN(c1cccc(C)c1)S(=O)(=O)c1cn(CC(=O)OC)c2ccc([N+](=O)[O-])cc12	none
CCCn1c2c(c(=N)c3c1CCC3)CCC2	CHT PAM 6.6 | CHT activ conf 59 | HEK293 MP dye -52
COc1cccc(NC(=O)CN(C)C(=O)CSc2ncnc3sc(C)c(C)c23)c1	none (no result: VIM-2 inh, IMP-1 inhibitor)
O=C(Nc1ccccc1)/C(=C/c1cccnc1)NC(=O)c1ccccc1	none
O=C(NC1CCCC1)C(c1ccncc1)N(Cc1ccccc1)C(=O)Cc1cccs1 (configuration not stated)	none
COc1ccc(OCC(=O)Nc2cc(OC)ccc2N2CCCCC2)cc1	none
CCC[n+]1c2ccccc2cc2ccccc21	none | CHT activ conf 76 | HEK293 MP dye -71
